The list is not random: actives were taken first. Their share in the collection is about 2.4%.
HMGR II inh: inhibitors of class II HMG-CoA reductase from Enterococcus faecalis; purified E. faecalis HMGR, NADPH absorbance 340 nm kinetic; inhibition, % at 10 µM; 0.41% of 190,000 active; AID 1066;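 active means inhibition above a set limit, the median over all tested compounds plus 3 SD, cut at about 9.5% in these data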;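 further: enzyme runs in reverse so mevalonate oxidation gives rising NADPH absorbance; 0% = complete reaction with DMSO and 100% = background rate lacking mevalonate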
Arbovirus anti: antivirals against arbovirus infection; arbovirus infection cell-based antiviral screen; inhibition, % at 10 µM; 0.37% of 200,000 active; in the data active means inhibition above about 30%
BB579 growth dn: chemicals that inhibit yeast BB579 growth in restrictive medium (lifespan-shortening candidates); 0.51% of 140,000 active; S. cerevisiae BB579 growth, OD615, 48 h; inhibition, % at 10 µM;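 active means inhibition above a set limit, 3 SD over the mean compound inhibition, cut at about 44% in these data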
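Test system: S. cerevisiae DeaD strain BB579 yeast; Medium: restrictive CSMM-D medium; Compound: one dose, 10 µM compound with 0.25% DMSO; Incubation: 4 h cell preincubation, 48 h compound exposure, 30 °C humidified; Signal: OD at 615 nm; Benchmarks: amphotericin B at 10 µg/mL as positive control.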
Measles CPE: protection of cells from measles virus. Measles virus-infected cells, CPE protection, absorbance. protection (pct of control), % at 4 µM. 1.5% of 140,000 active; in the data active means protection mostly above about 24%, no sharp cut-off; inactive means mostly below about 26%
Yeast life ext: extends the lifespan of yeast; S. cerevisiae growth with nicotinamide, OD615; deaD strain in restrictive glucose medium; inhibition of the nicotinamide effect, % at 10 µM; 0.68% of 130,000 active; AID 775;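 active means inhibition above a set limit, placed 3 SD over the median of all compounds, cut at about 26% in these data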;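 further: 0% = nicotinamide-treated wells and 100% = cells grown without nicotinamide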
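Assay system: DeaD-strain S. cerevisiae. Medium: CSMM-D glucose medium, restrictive. Reagent: nicotinamide, 1.5 mM, co-present with compound. Compound: 10 µM single point, 0.25% DMSO. Schedule: culture preincubation 4 h, compound exposure 48 h, both 30 °C. Detection: absorbance at 615 nm.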
Rad51 HR inh: blocks human Rad51 in homologous recombination | Q06609 | AID 1385 | 0.085% of 200,000 active | inhibition, % at 10 µM | hRad51 DNA strand exchange, fluorescence dequenching;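 active means inhibition above 40% at the single screening dose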;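 further: 0% = DMSO control wells and 100% = blanks with heterologous ssDNA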
Target sequence (Q06609 whole entry, looked up): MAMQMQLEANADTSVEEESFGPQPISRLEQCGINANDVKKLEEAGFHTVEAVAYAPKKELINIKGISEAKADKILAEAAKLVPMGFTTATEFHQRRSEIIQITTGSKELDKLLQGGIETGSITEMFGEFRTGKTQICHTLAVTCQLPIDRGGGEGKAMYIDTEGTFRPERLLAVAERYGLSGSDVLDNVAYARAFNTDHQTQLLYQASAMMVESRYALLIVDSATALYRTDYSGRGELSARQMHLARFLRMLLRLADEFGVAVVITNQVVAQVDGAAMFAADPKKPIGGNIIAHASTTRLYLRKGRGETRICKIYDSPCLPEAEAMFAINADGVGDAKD
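Material: Human Rad51 nucleoprotein filaments preassembled on unlabelled ssDNA | Also added: Labelled 47-mer dsDNA for strand exchange | Dosing: Single dose, 10 µM final compound | Schedule: 30-min compound preincubation and 15-min exchange, both room temperature | Technique: Fluorescence dequenching at 485/520 nm | Measure: Percent inhibition relative to plate controls and blanks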
The depositor's hits bear a star.

`O=C(CNC(=O)c1ccc(S(=O)(=O)N2CCCC2)cc1)N/N=C/c1ccc(Cl)cc1` gave HMGR II inh 16*, Arbovirus anti 5, BB579 growth dn -34, Measles CPE 6, Yeast life ext 0 and Rad51 HR inh 7.
`O=C(NCCN1C(=O)S/C(=C\c2cccnc2)C1=O)C1=NN(c2ccccc2)C(=O)CC1` gave HMGR II inh -2, Arbovirus anti -5 and Rad51 HR inh -8.
For CCOC(=O)CNC(=O)c1cc(OC)cc(OC)c1 the results were HMGR II inh -3, Arbovirus anti 0 and Rad51 HR inh 0.
`COCCCNC(=O)CN(c1cc([N+](=O)[O-])ccc1OC)S(C)(=O)=O` gave HMGR II inh -2 and Arbovirus anti 2.
For CCOC(=O)c1[nH]c(=O)[nH]c1CSc1nc(C)cc(C)n1 the results were HMGR II inh -2, Arbovirus anti 9, BB579 growth dn -4, Measles CPE 13, Yeast life ext -7 and Rad51 HR inh -5.
`O=C(COC(=O)/C=C/c1ccc2c(c1)OCO2)NC1CC1` gave HMGR II inh -6, Arbovirus anti -3, BB579 growth dn -37, Measles CPE 26*, Yeast life ext 1 and Rad51 HR inh 1.
`CCOCC(=O)OCC(=O)Nc1cc(OC)c([N+](=O)[O-])cc1C` gave HMGR II inh 21*, Arbovirus anti 23 and Rad51 HR inh -4.
`Cc1scc(C(=O)Nn2cnnc2)c1-c1ccccc1` gave HMGR II inh -2, Arbovirus anti 12, BB579 growth dn -12, Measles CPE 41*, Yeast life ext -11 and Rad51 HR inh -1.
O=C(C1CC1)N1CCN=C1SCc1ccc(F)cc1 was read as HMGR II inh -5, Arbovirus anti 5, BB579 growth dn 5, Measles CPE 7, Yeast life ext -6 and Rad51 HR inh 3.
`COc1ccc(C(=O)NN/C(C)=C/C(=O)C(F)(F)C(F)(F)C(F)(F)F)cc1` gave HMGR II inh -3, Arbovirus anti 85*, BB579 growth dn -2, Measles CPE 5 and Yeast life ext 17.
Screening Cc1ccc(-c2noc(CSc3nnc(Cc4ccccc4)n3-c3ccc(Cl)cc3)n2)cc1 returned HMGR II inh 18*, Arbovirus anti -4, BB579 growth dn -17, Measles CPE 1, Yeast life ext 7 and Rad51 HR inh -3.
`CSc1cccc(CN2CCN(Cc3ccccc3)C(CCO)C2)c1` (configuration not stated) gave HMGR II inh -9, Arbovirus anti -13 and Rad51 HR inh -7.
CCOC(=O)/C(=N\Nc1ccccc1Cl)N1CCN(Cc2ccccc2)CC1 was read as HMGR II inh 2, Arbovirus anti 0, BB579 growth dn 59*, Measles CPE 9, Yeast life ext -8 and Rad51 HR inh 0.
O=S(=O)(CCSc1nc2ccccc2o1)c1nc2ccccc2s1 was read as HMGR II inh -7, Arbovirus anti -29, BB579 growth dn -39, Measles CPE 0, Yeast life ext 4 and Rad51 HR inh 7.
Screening COCCCNCC(O)C(F)(F)F (configuration not stated) returned HMGR II inh -6, Arbovirus anti 7 and Rad51 HR inh -3.
Screening COc1ccccc1-n1cnnc1SCC(=O)N1CC(=O)Nc2ccccc21 returned HMGR II inh 9.6*, Arbovirus anti -2, BB579 growth dn 29, Measles CPE 1, Yeast life ext -5 and Rad51 HR inh 1.
Screening O=C(Nc1nccs1)c1ccc(CSc2nnnn2-c2ccccc2)cc1 returned HMGR II inh 11*, Arbovirus anti -21, BB579 growth dn -21, Measles CPE 7, Yeast life ext -19 and Rad51 HR inh -2.
For Cc1cc(C)nc(SCc2cnc(C)nc2N)n1 the results were HMGR II inh 0, Arbovirus anti 19 and Rad51 HR inh -6.
For COc1ccccc1CNC(=O)C1(c2ccc(Cl)cc2)CC1 the results were HMGR II inh -6, Arbovirus anti 6, BB579 growth dn 7, Measles CPE 6 and Yeast life ext 7.
O=C(NCc1ccco1)c1cc(-c2ccco2)on1 was read as HMGR II inh -6, Arbovirus anti -1, BB579 growth dn -8, Measles CPE 85*, Yeast life ext -9 and Rad51 HR inh -6.
For CCCCC(=O)NC(=S)Nc1cccc(Cl)c1N1CCCCC1 the results were HMGR II inh -4, Arbovirus anti -12, BB579 growth dn -47, Measles CPE 4, Yeast life ext 29* and Rad51 HR inh 17.
Screening CC(=O)OCC(OC(C)=O)C(OC(C)=O)C(OC(C)=O)C(=O)Nc1ccccc1 (configuration not stated) returned HMGR II inh 3, Arbovirus anti -1 and Rad51 HR inh 0.
`Cc1cc(C(=O)OCC(=O)NCc2ccco2)c(C)n1-c1ccc(F)cc1` gave HMGR II inh -5, Arbovirus anti -12, BB579 growth dn -32, Measles CPE 8, Yeast life ext -3 and Rad51 HR inh 1.
Cc1ccc2c(c1)c1c(n2CC(O)Cn2c(C)nc3ccccc32)C(=O)CCC1 (configuration not stated) was read as HMGR II inh -1, Arbovirus anti 37*, BB579 growth dn 4, Measles CPE 24, Yeast life ext -10 and Rad51 HR inh -4.
`CCNS(=O)(=O)c1ccc2nc(NC(=O)/C=C/c3cc(OC)c(OC)c(OC)c3)sc2c1` gave HMGR II inh 2, Arbovirus anti 10, BB579 growth dn -23, Measles CPE 6, Yeast life ext -1 and Rad51 HR inh 5.
`CCC(OC(=O)C1=Cc2ccccc2OC1)C(=O)NCc1ccco1` (configuration not stated) gave HMGR II inh 12*, Arbovirus anti 2 and Rad51 HR inh 4.
Screening Cn1c2ccccc2c2c(C(=O)NCc3ccco3)cn(C3CCCCC3)c(=O)c21 returned HMGR II inh 7, Arbovirus anti -3, BB579 growth dn -9, Measles CPE 42*, Yeast life ext -18 and Rad51 HR inh 3.
`CC(=O)Nc1ccc2nc(CN3CCN(Cc4ccc(F)cc4)C(CCO)C3)ccc2c1` (configuration not stated) gave HMGR II inh -1, Arbovirus anti 3 and Rad51 HR inh -8.
O=C(Nc1nc(-c2ccccc2)cs1)C1COc2ccccc2O1 (configuration not stated) was read as HMGR II inh 1, Arbovirus anti 9, BB579 growth dn -14, Measles CPE 28, Yeast life ext -15 and Rad51 HR inh -4.
Screening CC/C(=N\NC(=O)C(N)=O)c1ccccc1O returned HMGR II inh 1, Arbovirus anti -24, BB579 growth dn -34, Measles CPE 20 and Yeast life ext 4.
For CC(C)(C)c1ccc(OCC(=O)NNC(=S)NC(=O)c2ccccc2[N+](=O)[O-])c(Br)c1 the results were HMGR II inh -5, Arbovirus anti -11, BB579 growth dn -38, Measles CPE 5, Yeast life ext 31* and Rad51 HR inh -8.
Screening C/C(=N\NC(=O)c1ccc(CSc2cccc3cccnc23)cc1)C1CCCCC1 returned HMGR II inh -1, Arbovirus anti -5, BB579 growth dn 71*, Measles CPE 12, Yeast life ext -4 and Rad51 HR inh 20.

Source: PubChem (several laboratories)
